In brackets after ≈: the same amount, converted by molar mass.
How the values were obtained:
[1] = system: Spermatozoa; experiment: Sperimcidal activity against human spermatozoa assessed as sperm motility at 1 % drug solution%; type: functional
How it was run: (§1)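 Drop of sperm–compound mixture placed on slide under cover glass, examined by phase contrast microscopy in five fields; percentage of motile spermatozoa scored visually within 30–40 s. N-9 as reference control; some compounds tested as D-(-)-tartrate salts.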

[2] = system: Trichomonas vaginalis; experiment: Antitrichomonal activity against Trichomonas vaginalis after 48 hrs by trypan blue exclusion assay; type: functional
How it was run: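 Trophozoites in TYM medium; stock solutions serially diluted in TYM to concentrations up to 0.1 mg/mL, DMSO/TYM as vehicle control. Parasites added, incubated anaerobically at 37 °C, viability checked by trypan blue exclusion under microscope (200×) from 3 to 48 h. MIC = lowest concentration with all cells dead at 48 h. Metronidazole reference; run three times.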

[3] = system: Candida albicans; experiment: Antifungal activity against Candida albicans after 48 hrs by broth microdilution technique; type: functional
How it was run: (§2)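 Broth microdilution MIC per NCCLS guidelines in RPMI 1640 buffered with MOPS; starting inoculum of test culture 1–5 × 10³ CFU/mL.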

[4] = system: Cryptococcus neoformans; experiment: Antifungal activity against Cryptococcus neoformans after 48 hrs by broth microdilution technique; type: functional; how it was run: as §2
[5] = system: Sporothrix schenckii; experiment: Antifungal activity against Sporothrix schenckii after 48 hrs by broth microdilution technique; type: functional; how it was run: as §2
[6] = system: Trichophyton mentagrophytes; experiment: Antifungal activity against Trichophyton mentagrophytes after 48 hrs by broth microdilution technique; type: functional; how it was run: as §2
[7] = system: Aspergillus fumigatus; experiment: Antifungal activity against Aspergillus fumigatus after 48 hrs by broth microdilution technique; type: functional; how it was run: as §2
[8] = system: Candida parapsilosis; experiment: Antifungal activity against Candida parapsilosis after 48 hrs by broth microdilution technique; type: functional; details: Lodderomyces parapsilosis; how it was run: as §2
[9] = system: HeLa; experiment: Cytotoxicity against human HeLa cells at 200 ug/ml after 24 hrs by MTT assay; type: cell-based
How it was run: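 HeLa cells seeded at 5.0 × 10⁴ per well in DMEM with 10% FCS, 24 h at 37 °C in 5% CO₂; medium replaced with fresh medium containing test dilutions, 10% DMSO vehicle in control wells. After a further 24 h, MTT added; formazan dissolved in DMSO, OD read at 540 nm. Mean ± SE of 3 estimations.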

[10] = system: Spermatozoa; experiment: Sperimcidal activity against human spermatozoa assessed as sperm immobilization at 1 % drug solution%; type: functional; how it was run: as §1

SMILES	Activity [1] [%]	MIC [2] [µM]	MIC [3] [µg/mL]	MIC [4] [µg/mL]	MIC [5] [µg/mL]	MIC [6] [µg/mL]	MIC [7] [µg/mL]	MIC [8] [µg/mL]	Activity [9]	Activity [10] [%]
Cc1ncc([N+](=O)[O-])n1CCOC(=O)CCN1CCN(c2ccc(F)cc2)CC1	88.24	1.54 (≈ 0.624 µg/mL)	> 50	> 50	> 50	50 (≈ 123 µM)	> 50	> 50	Non-toxic	–
Cc1ncc([N+](=O)[O-])n1CCOS(C)(=O)=O	94.12	5.02 (≈ 1.25 µg/mL)	> 50	> 50	50 (≈ 201 µM)	> 50	> 50	> 50	–	–
Cc1ncc([N+](=O)[O-])n1CCn1cnc2ccccc21	0	4.61 (≈ 1.25 µg/mL)	> 50	> 50	50 (≈ 184 µM)	> 50	> 50	> 50	Non-toxic	100
Cc1ncc([N+](=O)[O-])n1CCOC(=O)CCn1ccnc1[N+](=O)[O-]	100	9.25 (≈ 3.13 µg/mL)	> 50	> 50	> 50	50 (≈ 148 µM)	> 50	> 50	Non-toxic	–
Cc1ncc([N+](=O)[O-])n1CCOC(=O)CCn1c([N+](=O)[O-])cnc1C	88.24	20.6 (≈ 7.26 µg/mL)	> 50	> 50	> 50	50 (≈ 142 µM)	> 50	> 50	Non-toxic	–
Cc1ncc([N+](=O)[O-])n1CCSC(=S)N1CCN(c2ccc([N+](=O)[O-])cc2)CC1	41.18	2.87 (≈ 1.25 µg/mL)	> 50	> 50	> 50	> 50	> 50	> 50	Non-toxic	–
Cc1ncc([N+](=O)[O-])n1CCOC(=O)CCn1ccnc1	100	10.7 (≈ 3.13 µg/mL)	> 50	> 50	> 50	50 (≈ 170 µM)	> 50	> 50	Non-toxic	–
CS(=O)(=O)[O-].Cc1ncc([N+](=O)[O-])n1CC[n+]1ccccc1	85.09	9.53	> 50	> 50	> 50	> 50	> 50	> 50	Non-toxic	–
Cc1ncc([N+](=O)[O-])n1CCn1ccnc1	92.36	14.1 (≈ 3.13 µg/mL)	25 (≈ 113 µM)	> 50	50 (≈ 226 µM)	> 50	> 50	> 50	Non-toxic	–
C=CC(=O)OCCn1c([N+](=O)[O-])cnc1C	70.59	42.2 (≈ 9.51 µg/mL)	> 50	50 (≈ 222 µM)	50 (≈ 222 µM)	50 (≈ 222 µM)	> 50	> 50	Non-toxic	–
Cc1ncc([N+](=O)[O-])n1CCOC(=O)CCn1nnc2ccccc21	95.734	27.6 (≈ 9.51 µg/mL)	> 50	> 50	> 50	50 (≈ 145 µM)	> 50	> 50	Non-toxic	–
Cc1ncc([N+](=O)[O-])n1CCOC(=O)CCn1cncn1	100	21.3 (≈ 6.26 µg/mL)	> 50	> 50	> 50	50 (≈ 170 µM)	> 50	> 50	Non-toxic	–
Cc1ncc([N+](=O)[O-])n1CCSC(=S)N1CCN(c2ncccn2)CC1	94.12	25.4 (≈ 10 µg/mL)	> 50	> 50	> 50	50 (≈ 127 µM)	> 50	> 50	Non-toxic	–
Cc1ncc([N+](=O)[O-])n1CCCl	58.82	6.6 (≈ 1.25 µg/mL)	> 50	50 (≈ 264 µM)	50 (≈ 264 µM)	> 50	> 50	> 50	–	–
CC(=O)OCCn1c([N+](=O)[O-])cnc1C	82.35	23.5 (≈ 5 µg/mL)	> 50	> 50	> 50	> 50	> 50	> 50	–	–
Cc1ncc([N+](=O)[O-])n1CCOC(=O)CCl	98.37	10.1 (≈ 2.5 µg/mL)	> 50	> 50	> 50	25 (≈ 101 µM)	> 50	> 50	–	–
Cc1ncc([N+](=O)[O-])n1CCOC(=O)CCN1CCN(c2ccc([N+](=O)[O-])cc2)CC1	82.35	1.45 (≈ 0.627 µg/mL)	> 50	> 50	> 50	50 (≈ 116 µM)	> 50	> 50	Non-toxic	–
Cc1ncc([N+](=O)[O-])n1CCSC(=S)N1CCOCC1	70.59	1.98 (≈ 0.626 µg/mL)	> 50	> 50	50 (≈ 158 µM)	50 (≈ 158 µM)	> 50	> 50	Non-toxic	–
Cc1ncc([N+](=O)[O-])n1CCSC(=S)N1CCCCC1	70.59	1 (≈ 0.314 µg/mL)	> 50	> 50	25 (≈ 79.5 µM)	50 (≈ 159 µM)	> 50	> 50	Non-toxic	–
Cc1ncc([N+](=O)[O-])n1CCOC(=O)CCN(C)CCC(Oc1ccc(C(F)(F)F)cc1)c1ccccc1 (stereo not given)	0	11.7 (≈ 6.25 µg/mL)	> 50	> 50	> 50	50 (≈ 93.5 µM)	> 50	> 50	Non-toxic	100
CCN(CC)C(=S)SCCn1c([N+](=O)[O-])cnc1C	100	1.03 (≈ 0.311 µg/mL)	50 (≈ 165 µM)	50 (≈ 165 µM)	25 (≈ 82.7 µM)	25 (≈ 82.7 µM)	> 50	> 50	Non-toxic	–
Cc1ncc([N+](=O)[O-])n1CCSC(=S)N1CCN(C)CC1	0	7.6 (≈ 2.5 µg/mL)	> 50	> 50	50 (≈ 152 µM)	50 (≈ 152 µM)	> 50	> 50	Non-toxic	100
Cc1ncc([N+](=O)[O-])n1CCSC(=S)N1CCCC1.O=C(O)C(O)C(O)C(=O)O	0	8.33	50	50	25	50	> 50	> 50	Non-toxic	100
Cc1ncc([N+](=O)[O-])n1CCSC(=S)N(C)C.O=C(O)C(O)C(O)C(=O)O	0	1.14	> 50	> 50	> 50	50	> 50	> 50	Non-toxic	100
COc1ccccc1N1CCN(C(=S)SCCn2c([N+](=O)[O-])cnc2C)CC1.O=C(O)C(O)C(O)C(=O)O	0	5.94	> 50	> 50	50	25	> 50	> 50	Non-toxic	100
Cc1ncc([N+](=O)[O-])n1CCSC(=S)N1CCN(c2ccccn2)CC1.O=C(O)C(O)C(O)C(=O)O	0	6.38	> 50	> 50	50	50	> 50	> 50	Non-toxic	100
OC(Cn1cncn1)(Cn1cncn1)c1ccc(F)cc1F [FLUCONAZOLE]	–	–	0.5 (≈ 1.63 µM)	1 (≈ 3.27 µM)	2 (≈ 6.53 µM)	1 (≈ 3.27 µM)	2 (≈ 6.53 µM)	1 (≈ 3.27 µM)	Non-toxic	–
Cc1ncc([N+](=O)[O-])n1CCOC(=S)[S-].[Na+] [METRONIDAZOLE XANTHATE]	90.24	112	> 50	> 50	> 50	> 50	> 50	> 50	Non-toxic	–
Cc1ncc([N+](=O)[O-])n1CCO [METRONIDAZOLE]	100	11.7 (≈ 2 µg/mL)	–	–	–	–	–	–	Non-toxic	–
CCCCCCCCCc1ccc(OCCOCCOCCOCCOCCOCCOCCOCCOCCO)cc1 [NONOXYNOL 9]	0	60.8 (≈ 37.5 µg/mL)	> 50	–	–	–	–	50 (≈ 81.1 µM)	–	–

— ChEMBL document CHEMBL1153733, “Imidazole derivatives as possible microbicides with dual protection” (Eur J Med Chem, 2010)
